# Compounds with a hit are over-represented: about 4.5% of the library has one in this group of screens.
# PHOSPHO1 inh = inhibitors of human PHOSPHO1 phosphatase | Q8TCT1 | recombinant PHOSPHO1, absorbance phosphatase assay | inhibition, % at 13.3 µM | actives 1.1% (n = 290,000); in the data active means inhibition above about 60%
# MrgX1 antag = human MrgX1 receptor antagonism, primary screen | AID 588676 | B-score at 10 µM | actives 1.3% (n = 310,000) | MRGX1-HEK293 calcium flux, Fluo-4, BAM8-22 antagonism; active compounds read low | Q96LB2;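 active means calcium-response B-score plate-corrected more than 3 library SD below zero, starting fluorescence within 5 deviations, no agonist response on first addition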;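 further: peak minus trough fluorescence over baseline after final BAM8-22 challenge near maximal dose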
# Target sequence (Q96LB2 whole entry, looked up): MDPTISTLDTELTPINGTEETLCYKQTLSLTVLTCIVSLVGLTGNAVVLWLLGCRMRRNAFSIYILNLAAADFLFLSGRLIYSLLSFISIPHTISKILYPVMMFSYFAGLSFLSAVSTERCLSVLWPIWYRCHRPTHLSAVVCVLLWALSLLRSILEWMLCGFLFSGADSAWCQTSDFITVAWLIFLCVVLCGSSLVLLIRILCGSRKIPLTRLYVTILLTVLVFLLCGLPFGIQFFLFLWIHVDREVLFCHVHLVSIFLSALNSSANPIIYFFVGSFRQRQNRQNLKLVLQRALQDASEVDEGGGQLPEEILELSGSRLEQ
# MrgX1 ag = human MrgX1 receptor agonism, primary screen | Q96LB2 | MrgX1-HEK293 cells, Fluo-4 calcium fluorescence, agonist mode; active compounds read high | B-score at 10 µM | actives 0.44% (n = 310,000) | AID 588627;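 active means calcium response B-score plate-corrected fluorescence ratio at least 3 library SD, with starting fluorescence B-score inside 5 SD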
#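 Assay system: MrgX1-expressing HEK293 cells / Amount: fifteen thousand cells per well / Doses: test compound in the initial addition of three / Timing: cells plated overnight, dye loaded 0.5 h 37 °C, 0.5 h room temperature / Technique: kinetic calcium dye fluorescence, Fluo-4 NW / Control set: positive and negative controls per plate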
# RGS4 act = RGS4 potentiation or activation. HEK293 M3R/inducible RGS4, carbachol calcium flux Fluo4; active compounds read low. actives 0.92% (n = 310,000). B-score at 10 µM;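 active means B-score of the integrated calcium signal more than 4 SD below the library mean, with starting fluorescence not abnormally high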;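 further: negative B-score means reduced calcium response which marks RGS4 activation or potentiation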
#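 System – HEK293 FlpIn-TREx cells, stable M3R, doxycycline-inducible RGS4 · Reagent – ECmax carbachol challenge · Times – compound preincubation 20 min at room temperature before agonist · Technique – Fluo4 fluorescence kinetic imaging of calcium · Measure – B score of integrated Fluo4 ratio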
# MrgX1 PAM = allosterically activates human MrgX1 receptor signaling. Q96LB2. MrgX1-HEK293, Fluo-4 calcium flux, FDSS; active compounds read high. B-score at 10 µM. actives 0.63% (n = 310,000). AID 588675;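 active means plate-corrected calcium response at least 3 library SD above typical, normal starting fluorescence, not activating the receptor alone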;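 further: compound read alongside a low EC10 to EC30 dose of BAM8-22 agonist; peak minus trough fluorescence over baseline measured at the second addition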
# RGS4 inh = human RGS4 inhibition. P49798. HEK293 M3R/RGS4 inducible, Fluo-4 calcium flux; active compounds read high; triggered by carbachol at its EC20. B-score at 10 µM. actives 0.45% (n = 310,000). AID 463165;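 active means B-score, a plate-corrected calcium signal, over three deviations above library mean, with baseline fluorescence within five deviations of library mean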;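 further: RGS4 expression induced by doxycycline in cells with stable M3 receptor; B-score is computed from the integrated fluorescence ratio over baseline after carbachol; higher B-score means a larger calcium signal and so more RGS4 inhibition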
# Target sequence (P49798 whole entry, looked up): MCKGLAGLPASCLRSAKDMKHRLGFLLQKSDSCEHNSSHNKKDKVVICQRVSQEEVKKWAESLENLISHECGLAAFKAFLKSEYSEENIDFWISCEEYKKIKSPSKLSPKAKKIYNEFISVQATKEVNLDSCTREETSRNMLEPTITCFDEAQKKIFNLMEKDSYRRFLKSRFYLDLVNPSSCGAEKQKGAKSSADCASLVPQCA
# Numbers without * were called inactive; i = inactive; nt = no result shown; ! = a repeat was not active.
SMILES,PHOSPHO1 inh,MrgX1 antag,MrgX1 ag,RGS4 act,MrgX1 PAM,RGS4 inh
Cc1nnc(NC(=O)c2c(-c3ccccc3Cl)noc2C)s1,60*,i,i,i,i,i
CCCn1c(=O)c(C(=O)Nc2ccccc2)c(O)c2ccccc21,-9,i,i,i,i,i
Cc1cc(C)c2c(=O)n(CC(=O)Nc3cccc(Cl)c3C)sc2n1,-21,i,i,i,9.5*,i
O=C(Cn1cnc([N+](=O)[O-])n1)NCc1ccccc1,-10,i,i,i,i,i
CCN(Cc1ccccc1)C(=O)COC(=O)c1cc(=O)[nH]c2ccccc12,6,i,i,i,i,i
CCN(CC(=O)Nc1ccc2c(c1)OCCO2)C(=O)/C=C/c1ccccc1,-5,i,i,i,i,i
Cc1ccc(S(=O)(=O)c2nnn3c2nc(NC2CCN(Cc4ccccc4)CC2)c2ccccc23)cc1C,53,-11*,i,i,8.3*,i
O=C(CSc1nnc(NC(=O)c2cccc(Cl)c2)s1)NCC1CCCO1 (stereo not drawn),18,i,i,i,i,i
CCN(CC)CCOC(=O)c1ccc(NC(=O)/C=C/c2cccs2)cc1,-12,i,i,-7.1*,i,i
Cc1ccc(C(=O)N2CCCC(Nc3ccc(F)cc3)C2)cc1C (stereo not drawn),-2,i,i,i,i,i
O=C(NCCNC(=O)c1ccccc1Br)c1cccnc1,nt,i,i,i,i,i
COc1ccc(C2CC(=O)N3CN(c4ccccc4F)CSC3=C2C#N)cc1OC (stereo not drawn),90*,i,i,i,i,i
c1ccc(C(c2ccccc2)c2noc(CN3CCN(C4CCCC4)CC3)n2)cc1,34,i,i,i,i,i
COc1ccc(CCNC(=O)CCCCCn2c(SCC(N)=O)nc3cc4c(cc3c2=O)OCO4)cc1OC,-14,i,i,i,i,i
S=c1[nH]nc(NCCCN2CCOCC2)s1,62*,i,i,i,i,i
O=C(NC1CC1)c1ccc(N2CCCCC2)c([N+](=O)[O-])c1,38,i,i,i,i,i
COc1ccc(CNC(=O)c2cc(=O)c3cc(C)cc(C)c3o2)cc1,nt,i,i,i,i,i
S=C(NN=C1CCCCCC1)Nc1ccc(Cl)cc1,85*,i,i,i,i,i
Cc1ccc(S(=O)(=O)N2CCCCC2CCNC(=O)C(=O)NCc2ccccc2)cc1 (stereo not drawn),nt,i,i,i,i,i
CN1CCN(CCCNC(=O)c2ccc(/C=C3\Sc4ccccc4N(Cc4ccccc4F)C3=O)cc2)CC1,-5,nt,nt,i,nt,i
CCn1c(C)[n+](CCOCC[n+]2c(C)n(CC)c3cc(Cl)c(Cl)cc32)c2cc(Cl)c(Cl)cc21,83*,i,i,nt,i,nt
COc1ccc(-n2c(COc3ccc(Cl)cc3)nnc2SCc2ccc(C#N)cc2)cc1,-27,i,i,i,i,i
C=CCN(c1ccc(F)cc1)S(=O)(=O)c1cc(C(=O)OCC(=O)N(C)C2CCS(=O)(=O)C2)ccc1Cl (stereo not drawn),14,i,i,i,i,i
COC(=O)C(NNc1ccccc1)(NC(=O)c1ccc(F)cc1)C(F)(F)F (stereo not drawn),92*,i,i,i,i,i
Cc1cc2[nH]c3c(c[n+](C)c4ccccc34)c2cc1C,-71,i,i,-7.1*,i,i
SMILES,PHOSPHO1 inh,MrgX1 antag,MrgX1 ag,RGS4 act,MrgX1 PAM,RGS4 inh
CCCCCC(O)CCC(=O)NNC1=CC(=O)CC(C)(C)C1 (stereo not drawn),8,i,i,i,i,i
CN1CCN(c2ccc(NC(=O)c3ccc(Oc4ccccc4)cc3)cc2)CC1,13,i,i,-7.7*,i,i
CN(C)c1ccc(/C=C(\C#N)C(=O)c2ccccc2)cc1,51,-6.3*,i,i,i,i
CCOC(=O)C[n+]1c(C)sc2ccc(OC)cc21,92*,i,i,i,i,i
CC(C)C[C@@]12C(=O)N(c3cccc(F)c3)C(=O)N1[C@H](c1ccc(Cl)cc1)[C@@H]1C(=O)N(C3CCCCC3)C(=O)[C@@H]12,nt,i,i,i,i,i
CSC1=N/C(=C\c2ccc(C)cc2)C(=O)S1,19,i,i,i,16*,i
Cc1cc(C)c(S(=O)(=O)Nc2ccc3c4c(cccc24)CC3)c(C)c1,52,i,i,-7.5*,i,i
O=C(/C=C\Nc1cccc(F)c1)c1ccc2c(c1)OCO2,43,-4.7*,i,i,i,i
CCC(=O)N1CCc2cc(Br)cc(S(=O)(=O)N3CCCC(C(=O)NC(C)(C)C)C3)c21 (stereo not drawn),20,i,i,i,i,i
O=C(Nc1nccs1)C1CC(=O)N(c2ccc(F)cc2)C1 (stereo not drawn),36,i,i,i,i,i
Oc1cc2ccccc2cc1-c1n[nH]c(=S)o1,96*,i,i,i,i,i
CCNC(=S)NNC(=O)c1ccc(OC(F)F)cc1,73*,i,i,i,i,i
O=C(NC(NC(=S)Nc1ccc(Cl)cc1Cl)C(Cl)(Cl)Cl)c1cccc([N+](=O)[O-])c1 (stereo not drawn),37,i,i,-7.2*,i,i
CN(CCCOc1ccccc1F)Cc1ccccc1,19,i,i,i,i,i
CCOC(=O)C1CCCN(S(=O)(=O)c2ccc(S(=O)(=O)N3CCCC3)cc2)C1 (stereo not drawn),nt,-5.3*,i,i,i,i
COC(=O)c1cc(S(=O)(=O)NCc2ccc3c(c2)OCO3)cn1C,64*,i,i,i,i,i
CCC(=O)Nc1cccc(C2=NOC3(C2)C[C@@H](C(N)=O)N(C(=O)COc2ccc(Cl)cc2)C3)c1 (stereo partly drawn),18,i,i,i,8.9*,i
COC(=O)c1ccc(CN(c2ccc(C(=O)O)c(O)c2)S(=O)(=O)c2ccc(Cl)c([N+](=O)[O-])c2)cc1,20,i,i,i,i,i
COCCNC(=O)c1cccc(OC2CCN(Cc3ccccc3OCCO)CC2)c1,nt,i,i,i,i,i
CN(C)CC(C)(C)CNS(=O)(=O)CC12CCC(CC1=O)C2(C)C (stereo not drawn),8,i,i,i,i,i
Cc1c(Br)c([N+](=O)[O-])nn1C(C)C(=O)N1CCc2ccccc2C1 (stereo not drawn),20,i,i,-9.3*,i,i
Nc1nc(-c2ccco2)cs1,93*,i,i,i,i,i
